According to ChEMBL document CHEMBL2146370, “Newly synthesized bis-benzimidazole derivatives exerting anti-tumor activity through induction of apoptosis and autophagy” (Bioorg Med Chem Lett, 2012):
Activity calls are given as the source filed them. No cut-off for these calls is given here.

How the values were obtained:
U-937 = assay: Cytotoxicity against human U937 cells after 72 hrs by MTT assay; assay type: functional, cell-based; details: U-937, 72 h
Summary of the method: (§1)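 MTT assay in HeLa, HL60 and U937 cancer lines. IC50 in µM is the mean ± SD of three independent experiments. 5-Fluorouracil and paclitaxel served as positive controls.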

HL-60 [1] = assay: Cytotoxicity against human HL60 cells after 72 hrs by MTT assay; assay type: functional, cell-based; details: HL-60, 72 h; summary of the method: as §1
HeLa = assay: Cytotoxicity against human HeLa cells after 72 hrs by MTT assay; assay type: functional, cell-based; summary of the method: as §1
[2] = Cytotoxicity against human PBMC cells assessed as cell viability at 5 uM after 12 hrs by MTT assay; assay type: cell-based; details: read-out: Activity
Summary of the method: (§2)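 PBMC from three healthy adult volunteers, seeded at 5 × 10^5 cells/well in 96-well plates; cultured with various doses of test agent for 12, 24, 48 and 72 h; viability read out; n=3, mean ± SD; significance p < 0.05.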

[3] = Cytotoxicity against human PBMC cells assessed as cell viability at 5 uM after 24 hrs by MTT assay; assay type: cell-based; details: read-out: Activity; summary of the method: as §2
[4] = Cytotoxicity against human PBMC cells assessed as cell viability at 5 uM after 72 hrs by MTT assay; assay type: cell-based; details: read-out: Activity; summary of the method: as §2
[5] = Cytotoxicity against human PBMC cells assessed as cell viability at 5 uM after 48 hrs by MTT assay; assay type: cell-based; details: read-out: Activity; summary of the method: as §2
HL-60 [6] = assay: Induction of apoptosis in human HL60 cells assessed as membrane blebbing at 0.5 uM after 48 hrs by phase contrast microscopy; assay type: functional, cell-based
Summary of the method: (§3)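 HL60 cells were cultured with 0.5 µM for 24, 48 and 72 h. Morphology was compared with untreated control cells by microscopy.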

HL-60 [7] = assay: Induction of apoptosis in human HL60 cells assessed as round cell with shrunken nuclei at 0.5 uM after 48 hrs by phase contrast microscopy; assay type: functional, cell-based; summary of the method: as §3
HL-60 [8] = assay: Cell cycle arrest in human HL60 cells assessed as accumulation at sub-G1 phase after 48 hrs by PI-based flow cytometry analysis ( Rvb = 1.73 +/-0.08 %); assay type: functional
Summary of the method: (§4)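 HL60 cells exposed to 0.5 µM for 24, 48 and 72 h alongside untreated controls. Apoptosis was quantified by flow cytometry as the subG1 fraction.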

HL-60 [9] = assay: Induction of autophagy in human HL60 cells at 0.5 umol/L after 72 hrs by MDC staining based flow cytometry (reference value: 2.27 +/- 0.43 %); assay type: functional
Summary of the method: (§5)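 HL60 cells were treated with 0.5 µmol L-1 for 0, 24, 48 or 72 h, stained with MDC, and fluorescence intensity was analysed by flow cytometry.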

HL-60 [10] = assay: Induction of autophagy in human HL60 cells assessed as increase in beclin 1 level at 0.5 umol/L by Western blot analysis; assay type: functional, cell-based; details: TDE = time-dependent effect
Summary of the method: (§6)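 HL60 cells were treated with 0.5 µmol L-1 over a time course and analysed by Western blot for Beclin-1 and LC3-I to LC3-II conversion, with β-actin as loading control.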

HL-60 [11] = assay: Induction of apoptosis in human HL60 cells assessed as nuclear fragmentation by acridine orange staining-based fluorescence microscopy; assay type: functional, cell-based
Summary of the method: (§7)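 HL60 cells were stained with acridine orange and examined under a fluorescence microscope for chromatin condensation and nuclear fragmentation, with control-medium cells as reference.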

HL-60 [12] = assay: Induction of apoptosis in human HL60 cells assessed as decrease in apoptotic ratio at 0.5 uM after 24 hrs by MDC staining-based fluorescence analysis in presence of 3-MA; assay type: functional, cell-based
Summary of the method: (§8)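 HL60 cells were treated 24 h with 0.5 µM, with or without 1 mM 3-MA added beforehand. MDC-positive (autophagic) ratio and apoptotic ratio were measured by flow cytometry. Mean ± SD, n = 3.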

HL-60 [13] = assay: Induction of apoptosis in human HL60 cells assessed as decrease in number of MDC-positive cells at 0.5 uM after 24 hrs by MDC staining-based fluorescence analysis in presence of 3-MA; assay type: functional, cell-based; summary of the method: as §8
HL-60 [14] = assay: Induction of autophagy in human HL60 cells assessed as formation of autophagic vacuoles at 0.5 umol/L by MDC staining-based flow cytometry; assay type: functional, cell-based; details: TDE = time-dependent effect
Summary of the method: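 Autophagic vacuoles were labelled with monodansylcadaverine and viewed by fluorescence microscopy. MDC fluorescence intensity was quantified by flow cytometry after 0.5 µmol L-1 treatment.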

HL-60 [15] = assay: Induction of apoptosis in human HL60 cells assessed as non-adherent dead cell at 0.5 uM after 48 hrs by phase contrast microscopy; assay type: functional, cell-based; summary of the method: as §3
HL-60 [16] = assay: Induction of apoptosis in human HL60 cells assessed as round in cell shape at 0.5 uM after 24 hrs by phase contrast microscopy; assay type: functional, cell-based; summary of the method: as §3
HL-60 [17] = assay: Induction of apoptosis in human HL60 cells assessed as fragmentation of nuclei into apoptotic bodies at 0.5 uM after 48 hrs by phase contrast microscopy; assay type: functional, cell-based; summary of the method: as §3
PBMC = assay: Cytotoxicity against human PBMC cells assessed as cell viability at 160 uM after 24 to 72 hrs by MTT assay; assay type: cell-based
Summary of the method: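 PBMC were taken from three healthy adult volunteers and seeded at 5 × 10^5 cells/well. They were cultured 12, 24, 48 and 72 h across a range of concentrations up to 160 µM, with 5-FU for comparison. Viability is mean ± SD, n=3, compared by p < 0.05.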

HL-60 [18] = assay: Cell cycle arrest in human HL60 cells assessed as accumulation at sub-G1 phase by PI-based flow cytometry analysis; assay type: functional; details: TDE = time-dependent effect; summary of the method: as §4
HL-60 [19] = assay: Induction of apoptosis in human HL60 cells assessed as chromatin condensation by acridine orange staining-based fluorescence microscopy; assay type: functional, cell-based; summary of the method: as §7
HL-60 [20] = assay: Induction of apoptosis in human HL60 cells assessed as retraction of cellular process at 0.5 uM after 24 hrs by phase contrast microscopy; assay type: functional, cell-based; summary of the method: as §3
HL-60 [21] = assay: Induction of autophagy in human HL60 cells at 0.5 umol/L after 48 hrs by MDC staining based flow cytometry (reference value: 2.27 +/- 0.43 %); assay type: functional; summary of the method: as §5
HL-60 [22] = assay: Cell cycle arrest in human HL60 cells assessed as accumulation at sub-G1 phase after 72 hrs by PI-based flow cytometry analysis ( Rvb = 1.73 +/-0.08 %); assay type: functional; summary of the method: as §4
HL-60 [23] = assay: Induction of autophagy in human HL60 cells at 0.5 umol/L after 24 hrs by MDC staining based flow cytometry (reference value: 2.27 +/- 0.43 %); assay type: functional; summary of the method: as §5
HL-60 [24] = assay: Cell cycle arrest in human HL60 cells assessed as accumulation at sub-G1 phase after 24 hrs by PI-based flow cytometry analysis ( Rvb = 1.73 +/-0.08 %); assay type: functional; summary of the method: as §4
HL-60 [25] = assay: Induction of autophagy in human HL60 cells assessed as increase in LC3-II level at 0.5 umol/L by Western blot analysis; assay type: functional, cell-based; details: TDE = time-dependent effect; summary of the method: as §6

`CC(=O)O[C@H]1C(=O)[C@@]2(C)[C@H]([C@H](OC(=O)c3ccccc3)[C@]3(O)C[C@H](OC(=O)[C@H](O)[C@@H](NC(=O)c4ccccc4)c4ccccc4)C(C)=C1C3(C)C)[C@]1(OC(C)=O)CO[C@@H]1C[C@@H]2O` [PACLITAXEL] showed an IC50 (U-937) of 0.00337 µM and an IC50 (HL-60 [1]) of 0.00282 µM.
In the case of `COc1cc(OC)cc(-c2nc3cc(Oc4ccc5[nH]c(-c6cc(OC)cc(OC)c6)nc5c4)ccc3[nH]2)c1`, the IC50 (U-937) is reported as 7.09 µM, the IC50 (HeLa) is reported as 8.59 µM and the IC50 (HL-60 [1]) is reported as 6.35 µM.
Compound `CN1CCN(c2ccc3[nH]c(-c4ccc5[nH]c(-c6ccc(O)cc6)nc5c4)nc3c2)CC1` [HOECHST 33258] has an IC50 (U-937) of 15.4 µM, an IC50 (HeLa) of 51.3 µM and an IC50 (HL-60 [1]) of 32.4 µM.
For `c1ccc(-c2nc3cc(Oc4ccc5[nH]c(-c6ccccc6)nc5c4)ccc3[nH]2)cc1`, the IC50 (U-937) was 17.1 µM, the IC50 (HeLa) was 18.4 µM and the IC50 (HL-60 [1]) was 16.5 µM.
For `O=c1[nH]cc(F)c(=O)[nH]1` [FLUOROURACIL], the IC50 (U-937) was 1.07 µM, the viability at 12 h, 5 µM [2] was 98% and the viability at 24 h, 5 µM [3] was 94%. The IC50 (HeLa) was 0.28 µM, the IC50 (HL-60 [1]) was 0.06 µM and the viability at 72 h, 5 µM [4] was 76%. The viability at 48 h, 5 µM [5] was 87%.
In the case of `COc1ccc(-c2nc3cc(Oc4ccc5[nH]c(-c6ccc(OC)cc6)nc5c4)ccc3[nH]2)cc1`, the IC50 (U-937) is reported as 0.58 µM, the viability at 12 h, 5 µM [2] is reported as 98% and the Activity (HL-60 [6]) is reported as “Active”. For the same compound, the Activity (HL-60 [7]) was “Active”, the Activity (HL-60 [8]) was 63.02% and the Activity (HL-60 [9]) was 89.65%. The Activity (HL-60 [10]) was “tde”, the Activity (HL-60 [11]) was “Active” and the viability at 24 h, 5 µM [3] was 96%. For the same compound, the IC50 (HeLa) was 4.96 µM, the Activity (HL-60 [12]) was “Active” and the Activity (HL-60 [13]) was “Active”. For the same compound, the Activity (HL-60 [14]) was “tde”, the Activity (HL-60 [15]) was “Active” and the Activity (HL-60 [16]) was “Active”. The Activity (HL-60 [17]) was “Active”, the IC50 (HL-60 [1]) was 0.56 µM and the viability at 72 h, 5 µM [4] was 79%. The Activity (PBMC) was “Non-toxic”, the Activity (HL-60 [18]) was “tde” and the Activity (HL-60 [19]) was “Active”. The Activity (HL-60 [20]) was “Active”, the viability at 48 h, 5 µM [5] was 88% and the Activity (HL-60 [21]) was 47.27%. It also gave an Activity (HL-60 [22]) of 89.61%, an Activity (HL-60 [23]) of 9.79% and an Activity (HL-60 [24]) of 13.8%. The Activity (HL-60 [25]) was “tde”.
For `COc1cc(-c2nc3cc(Oc4ccc5[nH]c(-c6cc(OC)c(OC)c(OC)c6)nc5c4)ccc3[nH]2)cc(OC)c1OC`, the IC50 (U-937) was 6.92 µM, the IC50 (HeLa) was 9.37 µM and the IC50 (HL-60 [1]) was 7.56 µM.
`Fc1ccc(-c2nc3cc(Oc4ccc5[nH]c(-c6ccc(F)cc6)nc5c4)ccc3[nH]2)cc1` gave an IC50 (U-937) of 22.6 µM, an IC50 (HeLa) of 22.8 µM and an IC50 (HL-60 [1]) of 23.2 µM.
Work on `Brc1ccc(-c2nc3cc(Oc4ccc5[nH]c(-c6ccc(Br)cc6)nc5c4)ccc3[nH]2)cc1` yielded an IC50 (U-937) of 21.7 µM, an IC50 (HeLa) of 20.4 µM and an IC50 (HL-60 [1]) of 17.2 µM.
With `COc1cc(-c2nc3cc(Oc4ccc5[nH]c(-c6ccc(O)c(OC)c6)nc5c4)ccc3[nH]2)ccc1O` the IC50 (U-937) was 5.6 µM, the IC50 (HeLa) was 10.6 µM and the IC50 (HL-60 [1]) was 8.17 µM.
Compound `Clc1ccc(-c2nc3cc(Oc4ccc5[nH]c(-c6ccc(Cl)cc6Cl)nc5c4)ccc3[nH]2)c(Cl)c1` has an IC50 (U-937) of 20.5 µM, an IC50 (HeLa) of 17.2 µM and an IC50 (HL-60 [1]) of 15.8 µM.
